Test results from ChEMBL document CHEMBL1135639, “Array-based structure and gene expression relationship study of antitumor sulfonamides including N-[2-[(4-hydroxyphenyl)amino]-3-pyridinyl]-4-methoxybenzenesulfonamide and N-(3-chloro-7-indolyl)-1,4-benzenedisulfonamide” (J Med Chem, 2002).
Several values for one entry are separate records, joined by “and”; a condition that tells them apart may be missing. Equal values may be shown once.

Columns and labels:
Tubulin = Tubulin (Bos taurus, UniProt Q6B856+Q862L2+Q862F3); assay: Inhibitory activity against tubulin polymerization.; assay type: functional
Method in brief: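 Bovine brain microtubule protein (1 mg/mL) in 0.1 M MES, 1 mM EGTA, 0.5 mM MgCl2, pH 6.8, with 5% DMSO final. Compound at 0.30–100 µM, held 30 min at 4 °C, then warmed to 37 °C with 1 mM GTP. Turbidity followed at 350 nm; the 30 min value is plotted against log concentration. IC50 by least squares, triplicate.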

HCT-116 [1] = assay: Effective concentration to inhibit cell proliferation by 50% relative to untreated control cell after 72 hr of continuous exposure in HCT116-C9 cell line; assay type: functional, cell-based; conditions: Homo sapiens, HCT-116, 72 h
HCT-116 [2] = assay: Effective concentration to inhibit cell proliferation by 50% relative to untreated control cell after 72 hr of continuous exposure in HCT116-C9 -C1cell line; assay type: functional, cell-based; conditions: Homo sapiens, HCT-116, 72 h
P388 [3] = assay: Effective concentration to inhibit cell proliferation by 50% relative to untreated control cell after 72 hr of continuous exposure in P388 cell line; assay type: functional, cell-based; conditions: Mus musculus, P388, 72 h
P388 [4] = assay: Effective concentration to inhibit cell proliferation by 50% relative to untreated control cell after 72 hr of continuous exposure in P388/4.0 r-M cell line; assay type: functional, cell-based; conditions: Mus musculus, P388, 72 h
[5] = Relative resistance value as the ratio of IC50 for the resistant cell line to that of parental cell line.; assay type: functional
Method in brief: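 Ratio of MTT IC50 (72 h exposure) in the resistant subclone to that in the parental line: P388/4.0r-M versus P388, and HCT116-C9-C1 versus HCT116-C9. IC50s come from two triplicate runs each.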

Compound	IC50 (Tubulin) [nM]	IC50 (HCT-116 [1]) [nM]	IC50 (HCT-116 [2]) [nM]	IC50 (P388 [3]) [nM]	IC50 (P388 [4]) [nM]	Relative resistance [5]
NS(=O)(=O)c1ccc(S(=O)(=O)Nc2cccc3cc[nH]c23)cc1	> 100000					
COc1ccc(S(=O)(=O)Nc2cccc3c(Cl)c[nH]c23)cc1	9500	370	2200	1200	1200	
N#Cc1ccc(S(=O)(=O)Nc2cccc3c(Cl)c[nH]c23)cc1	> 100000					
COc1ccc(S(=O)(=O)Nc2cccc3cc(Cl)[nH]c23)cc1	2100					
NS(=O)(=O)c1ccc(C(=O)Nc2cccc3c(Cl)c[nH]c23)cc1	> 100000					
COc1ccc(S(=O)(=O)Nc2cccnc2Nc2ccc(O)cc2)cc1 [ABT-751]	2200	900	960	190	15000	
NS(=O)(=O)c1ccc(S(=O)(=O)Nc2cccc3c(Cl)c[nH]c23)cc1 [INDISULAM]	> 100000	210	29000	610	590	0.97 and 1.4
